Shown is part of a subset that was picked to be rich in hits.
GASC1 inh: inhibitors of GASC-1 (KDM4C) histone demethylase, primary screen, biochemical, single concentration HTS; actives 0.15% (n = 96,000); Lysine-specific demethylase 4C (Homo sapiens), Q9H3R0; GST-KDM4C 2-372, H3K9me3 peptide, LANCE TR-FRET; inhibition, % at 12.5 µM;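 active means mean replicate inhibition above about 25%, with at least 55% of replicates also reaching it, limit read from the data, passing the limit was not always enough; inconclusive means only one of those two conditions met; inactive means neither condition met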
Target sequence (Q9H3R0 2-372 limits assumed): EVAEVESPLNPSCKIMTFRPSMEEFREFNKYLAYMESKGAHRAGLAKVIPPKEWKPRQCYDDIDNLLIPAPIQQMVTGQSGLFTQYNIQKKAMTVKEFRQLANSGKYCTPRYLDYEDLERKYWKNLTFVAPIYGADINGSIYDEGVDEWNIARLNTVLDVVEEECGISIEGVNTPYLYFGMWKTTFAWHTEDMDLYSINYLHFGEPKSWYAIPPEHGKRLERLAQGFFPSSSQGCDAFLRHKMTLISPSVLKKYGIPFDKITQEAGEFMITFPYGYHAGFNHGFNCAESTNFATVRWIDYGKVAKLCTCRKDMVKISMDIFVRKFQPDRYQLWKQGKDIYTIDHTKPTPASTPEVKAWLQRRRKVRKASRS
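Compound: one test concentration per compound; Material: GST-GASC-1 enzyme fragment 2-372; Amount: GASC-1 enzyme at 10 nM final in reaction; Also added: H3K9me3 peptide substrate, Fe(II), 2-oxoglutarate; Technique: LANCE TR-FRET; Times: 30 min demethylation and 1 h detection at room temperature.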
T cruzi growth-1: T. cruzi intracellular proliferation inhibitors, primary screen, cell-based, beta-gal Tulahuen parasites, NIH3T3 host, luminescence | T. cruzi beta-gal in NIH3T3, GalScreen luminescence, 90 h | inhibition, % at 8.34 µM | actives 5.9% (n = 77,000) | AID 624255, 2012;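 active means mean inhibition above about 93%, with at least 55% of replicates each passing it, limit read from the data, passing the limit was not always enough; inconclusive means only one of those two conditions holds; inactive means neither condition holds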
IDH1 mut inh: inhibitors of IDH1 R132H reductase, primary screen, biochemical, plate reader, single point; actives 0.18% (n = 70,000); AID 624101, 2012; inhibition, % at 10 µM; diaphorase/resazurin fluorescence, 60 min; in the data active means inhibition above about 34%; inconclusive means no clear call, values can overlap the other calls; inactive means below about 11%;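 further: 0% = DMSO and 100% = no enzyme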
T cruzi growth-2: T. cruzi intracellular proliferation inhibitors, confirmation, cell-based, NIH3T3 host, beta-gal parasite, luminescence, cherry-pick; AID 651739, 2012; actives 72% (n = 5,600); T. cruzi beta-gal in NIH3T3, GalScreen luminescence, 90 h; shares compounds with T cruzi growth-1; inhibition, % at 8.35 µM;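 active means mean replicate inhibition above about 95% and at least 55% of replicates individually reaching it, limit read from the data; inconclusive means only one of the two criteria is met; inactive means neither criterion is met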
T cruzi growth-3: inhibitors of intracellular T. cruzi replication, confirmation, NIH3T3 host cells, beta-gal parasites, cherry-pick, set 2. shares compounds with T cruzi growth-1. T. cruzi beta-gal in NIH3T3, GalScreen luminescence, 90 h. inhibition, % at 2.09 µM. actives 21% (n = 5,600). AID 651740, 2012;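 active means mean inhibition above about 95%, with at least 55% of replicates also reaching it, limit read from the data; inconclusive means meets just one of the two conditions; inactive means meets neither condition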;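 further: plate controls were neutral control median for no effect and positive control median for full effect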
3T3 cytotox: cytotoxicity in mouse NIH/3T3 fibroblasts, confirmation, cytotoxicity control for T. cruzi proliferation inhibitor project, cell-based, cherry-pick, single point | shares compounds with T cruzi growth-1 | NIH/3T3 viability, CellTiter-Glo ATP luminescence, 90 h | cytotoxicity (signal decrease), % at 8.35 µM | actives 14% (n = 5,600) | AID 651742, 2012;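 active means mean signal decrease across replicates above about 35% based on untreated-well scatter, with enough replicates individually passing, limit read from the data; inconclusive means no rule stated though some were filed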;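 further: 0% = median of neutral control wells and 100% = median of positive control wells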
NIH3T3 tox 2: NIH/3T3 fibroblast cytotoxicity, confirmation, cytotoxicity control, cell-based, cherry-pick, single point, set 2 | shares compounds with T cruzi growth-1 | NIH/3T3 viability, CellTiter-Glo ATP luminescence, 90 h | inhibition, % at 24.9 µM | actives 56% (n = 5,600);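 active means mean loss of cell viability signal at or above a set limit, and enough replicates individually reaching it; inconclusive means meets only the mean limit or only the replicate share; inactive means meets neither condition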;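 further: 0% = median of neutral control wells and 100% = median of positive control wells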
The depositor's hits bear a star; ? = inconclusive; / = not tested or not shown.

SMILES	GASC1 inh	T cruzi growth-1	IDH1 mut inh	T cruzi growth-2	T cruzi growth-3	3T3 cytotox	NIH3T3 tox 2
CCCn1c2ccccc2c2nnc(Sc3ccc4nsnc4c3[N+](=O)[O-])nc21	/	/	1	/	/	/	/
CS(=O)(=O)N(CC(=O)Nc1cccnc1)c1cccc(F)c1	/	/	1	/	/	/	/
N#Cc1ccccc1NC(=O)CN1CCC(C(N)=O)CC1	/	/	2	/	/	/	/
CC(C)CC#Cc1ccc([C@H]2[C@H]3CN(C(=O)NC4CCCC4)CCCCN3[C@H]2CO)cc1	-1	?	/	110*	51	9	104*
COc1ccc(-c2cnc3c(c2)C(=O)N([C@@H](C)CO)C[C@H](C)[C@H](CN(C)C(=O)Cc2ccccc2)O3)cc1	-1	43	0	/	/	/	/
Cc1ccc(Oc2ccc(NC(=O)CCCC(=O)O)cc2)cc1C	/	/	0	/	/	/	/
CC[C@H]1OC(=O)[C@H](C)[C@@H](OC2C[C@@](C)(OC)[C@@H](O)[C@H](C)O2)[C@H](C)[C@@H](O[C@@H]2O[C@H](C)C[C@H](N(C)C)[C@H]2O)[C@](C)(O)C[C@@H](C)/C(=N\OCOCCOC)[C@H](C)[C@@H](O)[C@]1(C)O (some centres undefined)	/	/	0	/	/	/	/
CN(C)C(=O)c1ccc(-c2ccc([C@@H]3[C@@H](C#N)N(C(=O)C4CC4)[C@H]3CO)cc2)cc1	-2	104*	/	99*	?	2	63*
C[C@H]1CN([C@@H](C)CO)S(=O)(=O)c2ccc(-c3ccncc3)cc2O[C@@H]1CN(C)Cc1ccc(Oc2ccccc2)cc1	2	?	0	92	107*	86*	103*
C[C@H]1CN([C@@H](C)CO)S(=O)(=O)c2ccc(-c3cccc(F)c3)cc2O[C@H]1CN(C)S(C)(=O)=O	-1	138*	-2	102*	69	29	52*
CC(C)CC#Cc1ccc2c(c1)O[C@H](CN(C)C(=O)Cc1ccncc1)[C@H](C)CN([C@H](C)CO)S2(=O)=O	0	74	0	/	/	/	/
Cc1nnc(SCC(=O)Nc2ccc(Cl)c(C)c2)s1	/	/	0	/	/	/	/
OC[C@H]1[C@H](c2ccc(-c3cccc(F)c3)cc2)[C@H]2CN(CCC(F)(F)F)CCCCN21	0	88	/	/	/	/	/
COc1ccccc1C#Cc1ccc([C@@H]2[C@@H](CO)N3CCCCN(C(=O)C4CCC4)C[C@@H]23)cc1	-1	82	/	/	/	/	/
C[C@H]1CN([C@@H](C)CO)S(=O)(=O)c2ccc(C#Cc3ccc(F)cc3)cc2O[C@H]1CN(C)C(=O)NC1CCCC1	-1	99*	-1	99*	113*	2	104*
COc1ccc(S(=O)(=O)Nc2ccc3c(c2)C(=O)N([C@H](C)CO)C[C@H](C)[C@@H](CN(C)S(=O)(=O)c2ccc(OC)cc2)OCCCC[C@@H](C)O3)cc1	1	53	0	/	/	/	/
C[C@@H]1CN([C@@H](C)CO)S(=O)(=O)c2ccc(-c3ccncc3)cc2O[C@H]1CN(C)C(=O)c1ccc2c(c1)OCO2	-1	106*	1	99*	81	3	17
CC(C)CC#Cc1ccc2c(c1)O[C@H](CN(C)Cc1ccncc1)[C@@H](C)CN([C@H](C)CO)S2(=O)=O	2	122*	0	104*	104*	30	105*
O=C(Nc1ccc(F)cc1)N1CCCCN2[C@H](CO)[C@H](c3ccc(C#Cc4ccccn4)cc3)[C@H]2C1	-2	80	/	/	/	/	/
C[C@@H]1CN([C@H](C)CO)C(=O)Cc2cc(NS(=O)(=O)c3ccc(Cl)cc3)ccc2O[C@H]1CN(C)CC1CCCCC1	0	106*	-1	96*	?	27	106*
Cn1nnnc1SCC(=O)c1ccc(O)c(O)c1	/	/	-1	/	/	/	/
N#C[C@H]1[C@@H](c2ccc(C#Cc3cccc(F)c3)cc2)[C@@H](CO)N1C(=O)C1CC1	0	85	/	/	/	/	/
CC(C(=O)Nc1cccnc1)N(c1ccc(Oc2ccccc2)cc1)S(C)(=O)=O (centres undefined)	/	/	2	/	/	/	/
CCCN1C[C@H](C)[C@@H](OC)CN(C)C(=O)c2ccc(NS(=O)(=O)c3cn(C)cn3)cc2OC[C@H]1C	0	105*	0	-5	-22	3	-3
COc1ccc(NC(=O)C2CCCCC2C(=O)O)cc1 (centres undefined)	/	/	0	/	/	/	/
SMILES	GASC1 inh	T cruzi growth-1	IDH1 mut inh	T cruzi growth-2	T cruzi growth-3	3T3 cytotox	NIH3T3 tox 2
CC(CCC(=O)Nc1ccccc1Cl)C(=O)O (centres undefined)	/	/	1	/	/	/	/
COc1ccc(NC(=O)N2CCCCN3[C@H](CO)[C@@H](c4ccc(C#CCC(C)C)cc4)[C@@H]3C2)cc1	0	105*	/	106*	56	39*	104*
O=S(=O)(c1ccc(F)cc1)N1CC[C@H]2[C@H](CO)Nc3ccc(-c4ccccc4F)cc3[C@H]21	-1	26	/	/	/	/	/
CCOc1ccc(C(=O)Nc2ccc(OCC(=O)O)cc2)cc1	/	/	-1	/	/	/	/
Cc1cc(Cl)c(S(=O)(=O)Nc2cccnc2)cc1OCC(N)=O	/	/	0	/	/	/	/
C[C@@H]1CCCCO[C@H](CN(C)C(=O)Nc2ccc(C(F)(F)F)cc2)[C@H](C)CN([C@@H](C)CO)C(=O)c2cc(NS(=O)(=O)c3ccccc3)ccc2O1	0	77	0	/	/	/	/
C[C@@H]1CN([C@H](C)CO)S(=O)(=O)c2ccc(Br)cc2O[C@@H]1CN(C)S(=O)(=O)c1ccc(F)cc1	-4	87	-6	/	/	/	/
COc1ccc(S(=O)(=O)Nc2ccc3c(c2)C(=O)N([C@@H](C)CO)C[C@H](C)[C@H](CN(C)S(=O)(=O)c2ccc(Cl)cc2)OCCCC[C@H](C)O3)cc1	0	?	0	108*	91	22	21
COc1ccc(S(=O)(=O)N(C)C[C@H]2OCCCC[C@H](C)Oc3ccc(NC(=O)C4CCCCC4)cc3C(=O)N([C@H](C)CO)C[C@@H]2C)cc1	-2	60	/	/	/	/	/
C[C@@H]1CN([C@@H](C)CO)C(=O)Cc2cc(NS(C)(=O)=O)ccc2O[C@H]1CN(C)Cc1ccc(-c2ccccc2)cc1	-2	88	-1	/	/	/	/
OC[C@H]1[C@@H](c2ccc(C#Cc3ccccc3)cc2)[C@H]2CN(Cc3cncnc3)CCCCN21	0	46	/	/	/	/	/
C[C@@H]1CCCCO[C@H](CN(C)C(=O)Nc2ccc(C(F)(F)F)cc2)[C@H](C)CN([C@@H](C)CO)C(=O)c2cc(NC(=O)CCC(F)(F)F)ccc2O1	-1	101	/	/	/	/	/
Cc1cccc2c1N(C)C(=O)C2(O)CC(=O)c1ccco1 (centres undefined)	/	/	4	/	/	/	/
Cc1ccc(-n2c(SCC(=O)Nc3c(Cl)cccc3Cl)nnc2-c2ccncc2)cc1	/	/	0	/	/	/	/

Screening results: PubChem BioAssay, Broad Institute
